Screens from PubChem BioAssay.
In the library only some 11% were active in any assay of this set; here they are far more common.
M1 antag – blocks the rat M1 muscarinic receptor response to acetylcholine. actives 3.4% (n = 64,000). P08482. CHO-M1 cells, Fluo-4 calcium, ACh EC80 antagonist mode; active compounds read low. B-score at 10 µM;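 active = calcium fluorescence response, raw or row-and-column corrected B-score, differing from the plate sample mean either way at a set confidence level, mostly lower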
S1P1 ag-PAM – S1P1 (human) agonism or agonism potentiation; P21453; S1P1 CRE-bla cells, forskolin, beta-lactamase FRET, potentiator mode; S1P1 agonist co-added at EC20, 2 nM; 100% = saturating reference agonist, 0% = basal; activation, % at 9.5 µM; actives 0.57% (n = 56,000);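 active = activation above a cutoff set at the mean activation of all tested compounds plus 3 SD, cut at about 54% in these data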;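 also: forskolin at 4 µM as EC80 and the EC20 agonist is SEW2871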
Target sequence (P21453 whole entry, looked up): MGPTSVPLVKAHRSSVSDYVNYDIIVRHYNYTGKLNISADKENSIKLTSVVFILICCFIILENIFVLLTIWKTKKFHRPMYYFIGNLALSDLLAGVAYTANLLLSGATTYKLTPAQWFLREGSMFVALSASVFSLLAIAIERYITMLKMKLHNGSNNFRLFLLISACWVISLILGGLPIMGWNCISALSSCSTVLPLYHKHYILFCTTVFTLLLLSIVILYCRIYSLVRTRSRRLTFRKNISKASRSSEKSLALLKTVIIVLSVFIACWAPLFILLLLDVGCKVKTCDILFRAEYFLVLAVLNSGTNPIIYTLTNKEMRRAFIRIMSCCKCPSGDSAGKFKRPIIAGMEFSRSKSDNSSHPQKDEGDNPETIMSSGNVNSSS
S1P3 ag – activates the human S1P3 receptor; actives 0.1% (n = 60,000); S1P3 NFAT-BLA reporter cells, agonism, FRET ratio; relative to 1 µM S1P, basal subtracted; Q99500; AID 373; activation, % at 4.5 µM;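 active = activation above the screen-wide mean plus 3 SD, cut at about 4.5% in these data, passing the limit was not always enough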
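Assay system: CHO cells stably expressing human S1P3, Gα16 and NFAT-β-lactamase reporter. Timing: overnight plating, 4 h compound 37 °C, 2 h substrate RT. Signal: β-lactamase FRET emission ratio 460/535 nm. Measure: percent activation versus median 1 µM S1P response, basal-subtracted, per plate. Repeats: primary screen single test, confirmation screen in triplicate.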
M1 agonist – agonists of M1 muscarinic receptor | actives 3% (n = 64,000) | B-score at 10 µM | CHO-M1 cells, Fluo-4 calcium fluorescence, agonist mode; active compounds read high;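 active = fluorescence rise, raw or as B-score row- and column-corrected plate score, outside the 99.7% band of its plate's samples, either direction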
TNAP act mid DEA – human TNAP activation, intermediate phosphate acceptor; P05186; 64,000 tested, under 10 active; activation factor at 20 µM; AID 813; purified TNAP, CDP-star luminescence, 100 mM DEA, 30 min; active compounds read high; scale: 0 levamisole-inhibited, 1 vehicle-only enzyme;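 active = activation factor of at least 2 at 20 µM, relative to controls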
D1 allo mod – D1 dopamine receptor (human) allosteric modulation | P21728 | HEK293 D1, CRE-luciferase, dopamine EC30 potentiation; actives deviate in either direction | B-score at 10 µM | actives 5.9% (n = 58,000);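 active = luminescence count or its row- and column-corrected plate score outside the 99.7% band of the plate's sample wells, on either side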
M1 antag conf – confirmation of rat M1 muscarinic receptor antagonists; shares compounds with M1 antag; CHO-M1 cells, Fluo-4 calcium, ACh EC80 antagonism; active compounds read low; calcium response (max-min fluorescence) at 10 µM; actives 43% (n = 1,700); AID 677;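 active = calcium response below the same-plate mean of wells given acetylcholine alone at its 80%-effect dose, minus 3 SD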
mGluR4 antag – acts on human mGluR4 in M1 antagonist selectivity test; shares compounds with M1 antag; CHO-mGluR4 calcium flux, Fluo-4 fluorescence, glutamate EC80; active compounds read low; fluorescence response (max-min) at 10 µM; actives 0.9% (n = 1,700); AID 678;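 active = fluorescence response below the plate's average for near-maximal glutamate wells, less 3 SD of those wells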;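 also: raw unnormalized fluorescence span taken in the window right after glutamate addition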
D1 mod confirm – D1 receptor (human) allosteric modulation, confirmed; luminescence at 10 µM; HEK293 D1 CRE-luciferase, dopamine EC30 potentiation; active compounds read high; actives 88% (n = 2,200); shares compounds with D1 allo mod;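 active = luminescence in either of two replicates above the same-plate mean plus 3 SD of the low-dose dopamine control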
D1 no dopamine – secondary test of D1 modulators: activity without dopamine. shares compounds with D1 allo mod. HEK293 D1 CRE-luciferase, luminescence, no dopamine; active compounds read high. luminescence at 10 µM. actives 0.8% (n = 1,900); in the data active = luminescence above about 3900
Isoprot counter – counter-screen for D1 modulators: isoproterenol response in HEK293 cells | shares compounds with D1 allo mod | HEK293 D1 CRE-luciferase, isoproterenol EC30 counter-screen; active compounds read high | luminescence at 10 µM | actives 63% (n = 2,200);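 active = luminescence in either replicate above plate mean of wells with a partly effective reference agonist dose plus 3 SD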;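 also: isoproterenol raises cAMP through native beta-adrenoceptor Gs so signal bypasses D1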
Of the large screens only hits and unclear results are named; the others gave an inactive call (follow-up assays come after a bar, where shown).

CCOC(=O)c1[nH]c2ccc(OC)cc2c1NC(=O)CCN1CCC(C)CC1	M1 antag -1.5 | M1 antag conf 426 | mGluR4 antag inactive
O=C(O)Cn1cnc2scc(-c3cccs3)c2c1=O	none
O=c1[nH]c(N2CCOCC2)nc2c1CCCC2	none
CCN(CC)Cc1cc(CC(C(N)=O)C(N)=O)ccc1OC	M1 antag -2.5 | M1 antag conf inactive | mGluR4 antag inactive
CCn1cc(C(=O)NCCCN2CC(C)CC(C)C2)c2cc(OC)c(OC)cc2c1=O (stereo not given)	M1 antag -1.8 (no result: S1P1 ag-PAM, S1P3 ag, D1 allo mod) | M1 antag conf inactive | mGluR4 antag inactive
CCC(=O)N1c2ccc(S(=O)(=O)CCC(=O)N3CCn4c3nc3ccccc34)cc2CC1C (stereo not given)	M1 antag -3.3, D1 allo mod 3.9 | M1 antag conf inactive | mGluR4 antag inactive | D1 mod confirm 12244 | D1 no dopamine inactive | Isoprot counter 3500
O=C(C(Cc1ccccc1)n1cccc1)N1CCN(Cc2ccccc2)CC1 (stereo not given)	M1 antag -16 | M1 antag conf 18 | mGluR4 antag inactive
COc1ccccc1-n1c(=O)c2c3c(sc2n2c(SC)nnc12)CCC3	none (no result: D1 allo mod)
CCOC(=O)c1sc2nc3c(cc2c1N)COC(C)(C)C3	none
COc1cccc(CNn2cnnc2)c1OCc1ccccc1F	none
CC(=O)N1CCc2cc(Br)cc(S(=O)(=O)NCCCN3CCC(C)CC3)c21	M1 antag -3.7 | M1 antag conf inactive | mGluR4 antag inactive
CCOc1ccc(-c2nnn(CC(=O)c3cc(OC)ccc3OC)n2)cc1	none (no result: D1 allo mod)
COc1ccc(S(=O)(=O)Cc2ccc(C(=O)N3CCN(c4cccc(C)c4C)CC3)o2)cc1	none
NCCCC(=O)N1c2ccccc2Sc2ccccc21	M1 antag -13 | M1 antag conf 59 | mGluR4 antag inactive
CCCCCn1c(CCCNC(=O)CC)nc2ccccc21	none
CCCCSc1nc2c(cnn2-c2ccc(F)cc2)c(=O)[nH]1	M1 antag -2.87, D1 allo mod 6.98 | M1 antag conf inactive | mGluR4 antag inactive | D1 mod confirm 7560 | D1 no dopamine inactive | Isoprot counter inactive
[O-]/[N+](=C/c1cccnc1)c1ccc(Br)cc1	none (no result: S1P1 ag-PAM)
COCCNc1cc(C)nc2c3c(C)cc(C)nc3nn12	none
O=c1[nH]c2sc3c(c2c(=O)n1Cc1ccccc1)CCC3	none (no result: D1 allo mod)
